Assay results from different studies.
Target: STE20-like serine/threonine-protein kinase (SLK, Homo sapiens, UniProt Q9H2G2)

Compound | observed | action | technique | tested at | measurement | result
CC1=C(C#N)C(c2ccc3c(c2)c(NC(=O)c2ccccc2C)nn3C)C(C#N)=C(C)N1 | cell-free assay |  | competition with immobilised ligand | 1 µM | remaining binding | 88%
CC(C)(C)c1nc2c(s1)c1nc(N)ncc1c1ccc(NS(=O)(=O)c3c(F)cccc3F)c(F)c12 | enzyme activity | inhibitor | radiometric | 1 µM | remaining activity | 95%
CNC(=O)c1cc(Oc2ccc(NC(=O)Nc3ccc(Cl)c(C(F)(F)F)c3)cc2)ccn1 | cell-free assay |  |  | 0.5 µM | remaining signal | 96.8%
Cn1c2c(Cl)c(Cl)ccc2c2cn[nH]c(=O)c21 | thermal stability |  | DSF | 10 µM | ΔTm | 0.4 °C
CCS(=O)(=O)c1cc2cc(C[C@](O)(CC(C)(C)c3ccc(F)cc3C(N)=O)C(F)(F)F)[nH]c2cn1 | cell-free assay |  | competition with immobilised ligand | 1 µM | remaining binding | 100%
CC(C)(O)[C@H]1CC[C@H](Nc2ccc3ncc(-c4cccc(C(F)(F)F)c4)n3n2)CC1 | enzyme activity | inhibitor |  | 1 µM | remaining activity | 71.5%
COc1cc(Cl)c(C(=O)N[C@@H](CN[C@H]2CC[C@@H](N)CC2)Cc2ccc(C#N)cc2)cc1-c1ccc(CN[C@H](C)c2ccc(C)cc2)o1 | enzyme activity | inhibitor |  | 1 µM | remaining activity | 95%
Cc1ccc(NC(=O)c2ccc(CN3CCN(C)CC3)cc2)cc1Nc1nc(-c2cccnc2)cs1 | cell-free assay |  |  | 0.5 µM | remaining signal | 92.4%
Cc1sc(C(=O)NC2COC2)cc1-n1cc(NC(=O)Nc2c(F)cccc2Cl)cn1 | enzyme activity | inhibitor |  | 10 µM | remaining activity | 99.7%
CNC(=O)Nc1ccc2c(c1)CC[C@@]21OC(=O)N(CC(=O)N(Cc2ccc(F)cc2)[C@@H](C)C(F)(F)F)C1=O | cell-free assay |  | competition with immobilised ligand | 1 µM | remaining binding | 82%
CCN1CCC2(CC1)NC(=O)c1c(c3ccc(Cl)c(Cl)c3n1C)C2C#N (racemic) | thermal stability |  | DSF | 10 µM | ΔTm | 0.1 °C
CCOc1cc(-c2nncn2C)ccc1Nc1ncc2cc(C)nc(NCC(C)(C)C)c2n1 | cell-free assay |  | TR-FRET | 1 µM | inhibition | ≤ 15%
CN1CC(Oc2cnc(C#N)cc2-c2ccn3nc(NC(=O)C4CC4)cc3c2)C1 | enzyme activity | inhibitor |  | 1 µM | inhibition | 7%
O=C1CCc2cc(Nc3cc(OC4CCOCC4)c([N+](=O)[O-])cc3Cl)ccc2N1 | cell-free assay |  | competition with immobilised ligand | 1 µM | remaining binding | 100%
CN1CCC2(CC1)NC(=O)c1c(c3ccc(Cl)c(Cl)c3n1C)C2C#N (racemic) | thermal stability |  | DSF | 10 µM | ΔTm | -0.5 °C
CO[C@@H](C)c1c(Nc2ccc([C@H](N(C)C(=O)C3CCS(=O)(=O)CC3)C(F)(F)F)cc2)cnc2cc(Cl)nn12 | cell-free assay |  | competition with immobilised ligand | 1 µM | remaining binding | 81%
Cc1ccc(Nc2nccc(N(C)c3ccc4c(C)n(C)nc4c3)n2)cc1S(N)(=O)=O | enzyme activity | inhibitor |  | 0.5 µM | remaining activity | 84.9%
